How the values were obtained:
[1] = biological target: Angiotensin II receptor (Oryctolagus cuniculus); assay: Tested for the antagonism of AII-induced contraction in rabbit endothelium-denuded aorta strips
Angiotensin II receptor = biological target: T1, Angiotensin II receptor (Rattus norvegicus, UniProt P29089+P25095+P35351); assay: Tested for the binding affinity using radioligand [125I]-Sar1 Ile8-AII in the rat adrenal capsular membranes (adrenal cortex); format: cell membranes
T1 sequence (P29089 whole entry): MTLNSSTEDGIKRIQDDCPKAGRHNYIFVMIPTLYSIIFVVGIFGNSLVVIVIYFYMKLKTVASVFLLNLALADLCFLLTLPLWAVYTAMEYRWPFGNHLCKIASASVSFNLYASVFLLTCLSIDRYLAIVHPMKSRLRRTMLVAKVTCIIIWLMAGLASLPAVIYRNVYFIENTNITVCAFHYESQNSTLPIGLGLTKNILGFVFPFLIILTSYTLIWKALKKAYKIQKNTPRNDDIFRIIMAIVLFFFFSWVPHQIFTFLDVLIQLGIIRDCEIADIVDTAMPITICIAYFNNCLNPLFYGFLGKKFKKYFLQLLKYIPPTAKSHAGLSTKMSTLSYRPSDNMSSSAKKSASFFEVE
T1 sequence (P25095 whole entry): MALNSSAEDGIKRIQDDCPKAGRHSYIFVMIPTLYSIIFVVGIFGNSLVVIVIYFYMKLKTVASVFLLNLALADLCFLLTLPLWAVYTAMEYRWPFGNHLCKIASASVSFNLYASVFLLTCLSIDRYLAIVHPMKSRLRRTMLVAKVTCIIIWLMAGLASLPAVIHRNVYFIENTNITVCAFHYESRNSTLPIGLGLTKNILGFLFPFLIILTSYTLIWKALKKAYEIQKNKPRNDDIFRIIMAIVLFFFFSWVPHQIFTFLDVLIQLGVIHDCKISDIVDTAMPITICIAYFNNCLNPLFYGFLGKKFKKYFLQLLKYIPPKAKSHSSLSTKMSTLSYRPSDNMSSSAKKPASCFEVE
T1 sequence (P35351 whole entry): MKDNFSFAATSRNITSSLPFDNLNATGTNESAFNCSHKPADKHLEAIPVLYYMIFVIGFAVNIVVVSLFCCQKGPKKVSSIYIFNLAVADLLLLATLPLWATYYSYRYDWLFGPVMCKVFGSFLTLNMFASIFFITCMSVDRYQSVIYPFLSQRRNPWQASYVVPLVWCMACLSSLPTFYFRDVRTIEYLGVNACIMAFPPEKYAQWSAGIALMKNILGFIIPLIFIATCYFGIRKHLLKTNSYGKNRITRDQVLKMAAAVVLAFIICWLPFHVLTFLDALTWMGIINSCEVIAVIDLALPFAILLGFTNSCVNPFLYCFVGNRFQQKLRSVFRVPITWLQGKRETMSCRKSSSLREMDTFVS
Method in brief: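 Membranes from rat adrenal capsules, homogenized in 50 mM Tris-HCl, washed by repeated 50000g spins at 4 °C, resuspended in pH 7.4 sodium phosphate assay buffer with NaCl, EDTA, PMSF, protease inhibitors, BSA and bacitracin. Nonspecific binding defined with 1 uM unlabeled peptide. Bound label separated by vacuum filtration. Ki fitted from replicate curves.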

CCCCc1nc(Cl)c(CO)n1Cc1ccc(-c2ccsc2C(=O)O)cc1
pA2 [1]: < 5 | Ki (Angiotensin II receptor): 14.5 µM

CCCCc1nc(Cl)c(CO)n1Cc1ccc(-c2nc(C)sc2C(=O)O)cc1
pA2 [1]: < 5 | Ki (Angiotensin II receptor): > 10 µM

CCCCc1nc(Cl)c(CO)n1Cc1ccc(-c2cccnc2C(=O)O)cc1
pA2 [1]: 6.1 | Ki (Angiotensin II receptor): 3.3 µM

CCCCc1nc(Cl)c(CO)n1Cc1ccc(-c2cnccc2C(=O)O)cc1
pA2 [1]: < 5 | Ki (Angiotensin II receptor): 6.7 µM

CCCCc1nc(CO)c(Cl)n1Cc1ccc(-c2ccoc2C(=O)O)cc1
pA2 [1]: 6 | Ki (Angiotensin II receptor): > 10 µM

CCCCc1nc(Cl)c(CO)n1Cc1ccc(-c2ccoc2C(=O)O)cc1
pA2 [1]: < 5 | Ki (Angiotensin II receptor): > 10 µM

CCCCc1nc(Cl)c(CO)n1Cc1ccc(-c2ccccc2C(=O)O)o1
pA2 [1]: 5.2 | Ki (Angiotensin II receptor): > 10 µM

CCCCc1nc(CO)c(Cl)n1Cc1ccc(-c2nc(C)sc2C(=O)O)cc1
pA2 [1]: <= 5 | Ki (Angiotensin II receptor): > 10 µM

CCCCc1nc(CO)c(Cl)n1Cc1ccc(-c2ncccc2C(=O)O)cc1
pA2 [1]: < 5 | Ki (Angiotensin II receptor): > 10 µM

CCCCc1nc(CO)c(Cl)n1Cc1ccc(-c2cccnc2C(=O)O)cc1
pA2 [1]: < 5 | Ki (Angiotensin II receptor): > 10 µM

CCCCc1nc(Cl)c(CO)n1Cc1ccc(-c2ccccc2C(=O)O)s1
pA2 [1]: < 5 | Ki (Angiotensin II receptor): > 10 µM

CCCCc1nc(Cl)c(CO)n1Cc1ccc(-c2ncccc2C(=O)O)cc1
pA2 [1]: < 5 | Ki (Angiotensin II receptor): 9.8 µM
